Measured values from ChEMBL document CHEMBL4014319, “Tolvaptan-Type Vasopressin Receptor Ligands: Important Role of Axial Chirality in the Active Form” (J Med Chem, 2017).

What was measured:
[1] = target: Vasopressin V2 receptor (Homo sapiens, UniProt P30518); experiment: Displacement of [3H] (Arg8)-vasopressin from human vasopressin V2 receptor expressed in CHOK1 cell membranes after 2 hrs by liquid scintillation counting method
Outline: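 Membranes (9 μg aliquot) prepared from CHO-K1 cells stably transfected with human V2 receptor, in 50 mM Tris-HCl pH 7.4, 10 mM MgCl2, 0.1% BSA. Incubated with 4 nM [3H](Arg8)-vasopressin for 2 h at 25 °C in 1% DMSO. Compounds were ≥99% pure by HPLC. Ki is the mean of duplicate measurements.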

[2] = target: Vasopressin V1a receptor (Homo sapiens, UniProt P37288); experiment: Displacement of [125I] phenylacetyl-D-Tyr(Me)-Phe-Gln-Asn-Arg-Pro-Arg-Tyr-NH2 from human recombinant vasopressin V1a receptor expressed in HEK293 after 2 hrs by liquid scintillation counting method; type: cell-based
Vasopressin V1a receptor, sequence (P37288 whole entry): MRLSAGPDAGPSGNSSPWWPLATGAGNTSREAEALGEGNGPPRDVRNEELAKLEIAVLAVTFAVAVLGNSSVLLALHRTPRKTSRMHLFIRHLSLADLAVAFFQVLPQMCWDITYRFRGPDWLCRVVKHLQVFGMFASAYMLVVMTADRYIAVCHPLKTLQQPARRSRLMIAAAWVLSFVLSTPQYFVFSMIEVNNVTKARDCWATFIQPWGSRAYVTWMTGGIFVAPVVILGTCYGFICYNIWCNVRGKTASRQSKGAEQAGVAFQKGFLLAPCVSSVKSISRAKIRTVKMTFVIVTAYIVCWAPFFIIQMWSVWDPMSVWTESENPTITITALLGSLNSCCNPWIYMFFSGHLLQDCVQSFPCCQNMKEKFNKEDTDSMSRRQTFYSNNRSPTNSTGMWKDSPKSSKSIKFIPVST
Outline: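 Recombinant human V1a receptor expressed in HEK-293 cells, tested in 50 mM Tris-HCl pH 7.4 buffer with 5 mM MgCl2 and 0.1% BSA. Incubation 2 h at 25 °C in 1% DMSO. Compounds were ≥99% pure by HPLC and were kept at low temperature after isolation to prevent isomerization. Ki is the mean of duplicate measurements.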

Vasopressin V2 receptor, sequence (P30518 whole entry): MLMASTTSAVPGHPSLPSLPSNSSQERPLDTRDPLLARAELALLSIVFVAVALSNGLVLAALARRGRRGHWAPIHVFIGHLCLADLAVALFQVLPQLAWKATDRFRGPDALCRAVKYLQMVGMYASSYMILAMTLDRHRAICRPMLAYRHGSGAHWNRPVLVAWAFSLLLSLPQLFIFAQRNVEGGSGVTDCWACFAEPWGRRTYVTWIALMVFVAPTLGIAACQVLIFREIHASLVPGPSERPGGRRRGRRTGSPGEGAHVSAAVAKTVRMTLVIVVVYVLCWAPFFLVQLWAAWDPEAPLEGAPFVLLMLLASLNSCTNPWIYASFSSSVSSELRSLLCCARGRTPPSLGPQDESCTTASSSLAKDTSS

| SMILES | Ki [1] | Ki [2] |
| --- | --- | --- |
| Cc1ccccc1C(=O)Nc1ccc(C(=O)N2CCC[C@H](O)c3c(C)cccc32)cc1 | 46 nM | 2.06 nM |
| Cc1ccccc1C(=O)Nc1ccc(C(=O)N2CCC[C@@H](O)c3cccc(C)c32)cc1 | 140 nM | 2.84 nM |
| Cc1ccccc1C(=O)Nc1ccc(C(=O)N2CCCC(O)c3cccc(C)c32)cc1 (stereo not drawn) | 170 nM | 6.26 nM |
| Cc1ccccc1C(=O)Nc1ccc(C(=O)N2CCC[C@@H](O)c3c(C)cccc32)cc1 (atropisomer aR) | 1790 nM | 78 nM |
| Cc1ccccc1C(=O)Nc1ccc(C(=O)N2CCCC(O)c3c(C)cccc32)cc1 (racemic) | 160 nM | 6.75 nM |
| Cc1ccccc1C(=O)Nc1ccc(C(=O)N2CCC[C@H](O)c3cccc(C)c32)cc1 | 54 nM | 4.68 nM |

The next lines start with the values.

| Ki [1] | Ki [2] | SMILES |
| --- | --- | --- |
| 7.56 nM | 1.58 nM | Cc1ccccc1C(=O)Nc1ccc(C(=O)N2CCCC(O)c3ccccc32)cc1 (racemic) |
| 8.3 nM | 1.03 nM | Cc1ccccc1C(=O)Nc1ccc(C(=O)N2CCC[C@@H](O)c3ccccc32)cc1 |
| 4.87 nM | 1.85 nM | Cc1ccccc1C(=O)Nc1ccc(C(=O)N2CCC[C@H](O)c3ccccc32)cc1 |
